Measured values reported in ChEMBL document CHEMBL1154085, “Diamine-based human histamine H3 receptor antagonists: (4-aminobutyn-1-yl)benzylamines” (Eur J Med Chem, 2009).
The source made the active and inactive calls. The rule behind the calls is not given here.

How the values were obtained:
Rattus norvegicus [1] = experiment: Ex vivo histamine H3 receptor occupancy in rat striatum at 30 mg/kg, po after 1 hr; assay type: functional
Outline: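 Ex vivo autoradiography in rat striatum, coronal sections, using [3H]-R-alpha-methylhistamine as radioligand. Oral dosing at 0.1, 0.3, 1, 3, 10 or 30 mg/kg; brains taken 1 h post-dose to measure H3 receptor occupancy.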

Histamine H3 receptor [2] = target: T1, Histamine H3 receptor (Rattus norvegicus, UniProt Q9QYN8); experiment: Displacement of [3H]N-alpha-methylhistamine from rat histamine H3 receptor expressed in SK-N-MC cells; assay type: cell-based
T1 sequence (Q9QYN8 whole entry): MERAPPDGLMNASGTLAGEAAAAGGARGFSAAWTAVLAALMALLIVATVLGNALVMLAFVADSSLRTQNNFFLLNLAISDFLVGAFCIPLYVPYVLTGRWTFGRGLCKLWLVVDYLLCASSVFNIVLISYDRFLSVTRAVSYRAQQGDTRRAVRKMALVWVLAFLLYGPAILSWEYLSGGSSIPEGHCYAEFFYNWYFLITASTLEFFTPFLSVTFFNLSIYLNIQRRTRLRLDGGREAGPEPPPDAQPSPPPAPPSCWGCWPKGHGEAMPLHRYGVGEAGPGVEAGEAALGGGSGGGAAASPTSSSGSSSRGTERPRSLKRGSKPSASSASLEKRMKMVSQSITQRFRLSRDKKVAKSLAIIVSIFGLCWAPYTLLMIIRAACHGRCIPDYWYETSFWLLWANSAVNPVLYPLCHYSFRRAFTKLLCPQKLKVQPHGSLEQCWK
Outline: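 Membranes from homogenized SK-N-MC cells expressing the rat H3 receptor, in 50 mM Tris/5 mM EDTA pH 7.4. Incubated with 0.8 nM [3H]-Nα-methylhistamine ± compound for 60 min at 25 °C, then filtered and washed with ice-cold buffer. Nonspecific binding was defined with 10 μM histamine.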

Histamine H1 receptor = Histamine H1 receptor (Homo sapiens, UniProt P35367); experiment: Displacement of […] from histamine H1 receptor expressed in SK-N-MC cells; assay type: cell-based
Sequence of Histamine H1 receptor (P35367 whole entry): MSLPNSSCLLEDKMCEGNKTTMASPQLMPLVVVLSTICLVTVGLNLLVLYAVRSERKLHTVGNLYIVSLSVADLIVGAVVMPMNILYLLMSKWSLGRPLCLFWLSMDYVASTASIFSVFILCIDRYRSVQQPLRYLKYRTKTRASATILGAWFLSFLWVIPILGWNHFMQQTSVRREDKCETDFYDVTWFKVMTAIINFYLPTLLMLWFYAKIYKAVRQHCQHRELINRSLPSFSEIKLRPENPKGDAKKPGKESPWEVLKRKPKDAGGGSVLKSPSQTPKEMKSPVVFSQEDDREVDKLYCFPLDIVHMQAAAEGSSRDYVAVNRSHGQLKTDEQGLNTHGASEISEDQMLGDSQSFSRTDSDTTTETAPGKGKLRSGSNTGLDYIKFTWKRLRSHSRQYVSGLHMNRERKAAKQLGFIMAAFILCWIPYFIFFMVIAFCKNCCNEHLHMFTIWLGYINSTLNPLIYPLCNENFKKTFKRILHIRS

Histamine H4 receptor = Histamine H4 receptor (Homo sapiens, UniProt Q9H3N8); experiment: Displacement of […] from histamine H4 receptor expressed in SK-N-MC cells; assay type: cell-based
hERG (KCNH2) [3] = target: T2, hERG (KCNH2) (Homo sapiens, UniProt Q12809); experiment: Inhibition of human ERG at 10 uM; conditions: read-out: Activity
T2 sequence (Q12809 whole entry): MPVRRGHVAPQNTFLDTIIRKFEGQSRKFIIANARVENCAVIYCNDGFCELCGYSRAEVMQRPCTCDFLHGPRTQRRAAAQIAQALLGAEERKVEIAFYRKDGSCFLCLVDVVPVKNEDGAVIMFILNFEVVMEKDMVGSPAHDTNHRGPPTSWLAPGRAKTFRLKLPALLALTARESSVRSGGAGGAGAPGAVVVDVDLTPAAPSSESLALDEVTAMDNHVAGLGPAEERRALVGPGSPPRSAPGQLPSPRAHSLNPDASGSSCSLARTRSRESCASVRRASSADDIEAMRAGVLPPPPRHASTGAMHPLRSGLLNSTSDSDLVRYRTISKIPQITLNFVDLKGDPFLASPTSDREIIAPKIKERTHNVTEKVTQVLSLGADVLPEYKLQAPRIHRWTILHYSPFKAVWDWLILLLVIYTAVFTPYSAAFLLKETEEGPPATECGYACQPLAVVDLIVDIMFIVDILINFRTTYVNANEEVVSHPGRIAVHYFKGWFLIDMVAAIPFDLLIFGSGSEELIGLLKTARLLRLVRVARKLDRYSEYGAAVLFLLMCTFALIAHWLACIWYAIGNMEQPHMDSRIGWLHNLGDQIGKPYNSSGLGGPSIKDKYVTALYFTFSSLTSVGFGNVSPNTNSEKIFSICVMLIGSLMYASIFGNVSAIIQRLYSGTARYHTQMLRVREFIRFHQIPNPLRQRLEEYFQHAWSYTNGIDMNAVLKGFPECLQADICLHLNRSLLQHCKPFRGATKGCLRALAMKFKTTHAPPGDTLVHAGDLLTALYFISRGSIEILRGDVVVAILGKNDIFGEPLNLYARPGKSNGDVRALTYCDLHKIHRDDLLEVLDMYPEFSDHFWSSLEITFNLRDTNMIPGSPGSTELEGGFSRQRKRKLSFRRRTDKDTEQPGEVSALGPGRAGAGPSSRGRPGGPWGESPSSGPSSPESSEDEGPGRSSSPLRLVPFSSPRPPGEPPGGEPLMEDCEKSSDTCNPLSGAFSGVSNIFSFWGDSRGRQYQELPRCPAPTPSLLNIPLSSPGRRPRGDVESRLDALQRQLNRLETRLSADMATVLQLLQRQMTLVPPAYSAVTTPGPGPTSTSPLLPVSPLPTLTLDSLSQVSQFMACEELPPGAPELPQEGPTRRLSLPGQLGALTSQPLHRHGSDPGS

hERG (KCNH2) [4] = target: T2, hERG (KCNH2); experiment: Inhibition of human ERG at 3 uM; conditions: read-out: Activity
Cytochrome P450 1A2 = target: T3, Cytochrome P450 1A2 (Homo sapiens, UniProt P05177); experiment: Inhibition of CPY1A2 at >40 uM
T3 sequence (P05177 whole entry): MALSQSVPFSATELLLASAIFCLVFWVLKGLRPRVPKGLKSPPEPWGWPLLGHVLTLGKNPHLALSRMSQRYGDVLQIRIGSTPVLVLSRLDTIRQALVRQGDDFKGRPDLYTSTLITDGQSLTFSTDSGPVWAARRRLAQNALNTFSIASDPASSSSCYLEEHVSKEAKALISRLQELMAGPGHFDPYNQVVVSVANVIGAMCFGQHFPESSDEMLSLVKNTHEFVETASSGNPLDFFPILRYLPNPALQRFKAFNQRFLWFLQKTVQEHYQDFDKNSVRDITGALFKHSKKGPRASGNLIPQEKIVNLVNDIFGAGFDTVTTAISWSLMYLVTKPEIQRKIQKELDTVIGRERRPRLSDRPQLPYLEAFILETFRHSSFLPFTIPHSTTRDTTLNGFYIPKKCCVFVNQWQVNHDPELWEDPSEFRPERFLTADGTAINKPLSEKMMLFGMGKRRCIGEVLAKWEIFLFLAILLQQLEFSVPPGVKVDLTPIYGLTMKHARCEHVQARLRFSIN

Cytochrome P450 2C9 = Cytochrome P450 2C9 (Homo sapiens, UniProt P11712); experiment: Inhibition of CPY2C9 at >40 uM
Sequence of Cytochrome P450 2C9 (P11712 whole entry): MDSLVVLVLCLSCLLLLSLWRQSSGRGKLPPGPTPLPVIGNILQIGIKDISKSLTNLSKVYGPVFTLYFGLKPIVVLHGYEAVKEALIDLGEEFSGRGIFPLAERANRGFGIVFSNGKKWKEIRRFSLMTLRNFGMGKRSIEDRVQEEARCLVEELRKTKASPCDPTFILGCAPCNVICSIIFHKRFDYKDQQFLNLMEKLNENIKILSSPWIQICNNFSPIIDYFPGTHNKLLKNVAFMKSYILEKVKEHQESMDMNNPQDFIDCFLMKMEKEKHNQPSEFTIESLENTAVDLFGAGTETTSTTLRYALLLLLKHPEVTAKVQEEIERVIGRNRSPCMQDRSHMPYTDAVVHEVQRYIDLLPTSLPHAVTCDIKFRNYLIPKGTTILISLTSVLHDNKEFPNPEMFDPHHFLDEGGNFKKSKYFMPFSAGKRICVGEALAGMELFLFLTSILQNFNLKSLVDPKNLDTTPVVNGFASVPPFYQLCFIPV

Rattus norvegicus [5] = experiment: Wake promoting activity in Sprague-Dawley rat assessed as decrease in non-rapid eye movement sleep at 10 mg/kg, sc; assay type: functional, organism-based; design: dose 10 mg/kg
Outline: (§1)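 Male adult Sprague-Dawley rats chronically implanted with EEG/EMG electrodes, given 10 mg/kg s.c. or saline vehicle 2 h after light-phase onset. Recording for 8 h, visually scored in 10 s epochs as wake, NREM or REM. Time per 1 h interval as % of recording time; n = 5 animals; vehicle vs compound by paired t-test.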

Cytochrome P450 2C19 = Cytochrome P450 2C19 (Homo sapiens, UniProt P33261); experiment: Inhibition of CPY2C19 at >40 uM
Sequence of Cytochrome P450 2C19 (P33261 whole entry): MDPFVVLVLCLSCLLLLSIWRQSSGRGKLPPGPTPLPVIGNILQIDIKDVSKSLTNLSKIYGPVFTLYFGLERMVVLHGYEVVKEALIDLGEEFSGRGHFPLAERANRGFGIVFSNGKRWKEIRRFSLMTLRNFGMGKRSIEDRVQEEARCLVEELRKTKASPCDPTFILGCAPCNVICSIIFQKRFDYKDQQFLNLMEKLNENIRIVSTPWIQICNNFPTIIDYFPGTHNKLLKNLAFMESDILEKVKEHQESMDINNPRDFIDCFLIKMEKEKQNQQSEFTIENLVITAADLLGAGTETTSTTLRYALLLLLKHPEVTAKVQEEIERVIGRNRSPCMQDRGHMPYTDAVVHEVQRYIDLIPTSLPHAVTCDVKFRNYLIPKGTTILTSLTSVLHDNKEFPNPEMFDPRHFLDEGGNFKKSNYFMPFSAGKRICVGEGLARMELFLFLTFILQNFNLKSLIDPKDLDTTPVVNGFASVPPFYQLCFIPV

Cytochrome P450 2D6 = Cytochrome P450 2D6 (Homo sapiens, UniProt P10635); experiment: Inhibition of CPY2D6 at >40 uM
Sequence of Cytochrome P450 2D6 (P10635 whole entry): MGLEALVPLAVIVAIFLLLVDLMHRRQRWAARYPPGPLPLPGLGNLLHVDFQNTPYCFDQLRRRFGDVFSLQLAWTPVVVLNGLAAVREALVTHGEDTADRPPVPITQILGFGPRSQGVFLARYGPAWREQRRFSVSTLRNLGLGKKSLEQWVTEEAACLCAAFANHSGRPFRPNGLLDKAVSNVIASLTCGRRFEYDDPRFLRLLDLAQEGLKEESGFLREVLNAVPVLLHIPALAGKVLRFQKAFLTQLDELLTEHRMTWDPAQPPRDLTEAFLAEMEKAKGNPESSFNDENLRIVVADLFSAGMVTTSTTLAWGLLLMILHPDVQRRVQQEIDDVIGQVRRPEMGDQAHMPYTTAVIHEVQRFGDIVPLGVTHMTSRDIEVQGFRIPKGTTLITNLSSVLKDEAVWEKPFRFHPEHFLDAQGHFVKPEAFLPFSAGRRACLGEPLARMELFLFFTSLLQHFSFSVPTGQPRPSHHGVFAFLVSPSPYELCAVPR

Cytochrome P450 3A4 = Cytochrome P450 3A4 (Homo sapiens, UniProt P08684); experiment: Inhibition of CPY3A4 at >40 uM
Sequence of Cytochrome P450 3A4 (P08684 whole entry): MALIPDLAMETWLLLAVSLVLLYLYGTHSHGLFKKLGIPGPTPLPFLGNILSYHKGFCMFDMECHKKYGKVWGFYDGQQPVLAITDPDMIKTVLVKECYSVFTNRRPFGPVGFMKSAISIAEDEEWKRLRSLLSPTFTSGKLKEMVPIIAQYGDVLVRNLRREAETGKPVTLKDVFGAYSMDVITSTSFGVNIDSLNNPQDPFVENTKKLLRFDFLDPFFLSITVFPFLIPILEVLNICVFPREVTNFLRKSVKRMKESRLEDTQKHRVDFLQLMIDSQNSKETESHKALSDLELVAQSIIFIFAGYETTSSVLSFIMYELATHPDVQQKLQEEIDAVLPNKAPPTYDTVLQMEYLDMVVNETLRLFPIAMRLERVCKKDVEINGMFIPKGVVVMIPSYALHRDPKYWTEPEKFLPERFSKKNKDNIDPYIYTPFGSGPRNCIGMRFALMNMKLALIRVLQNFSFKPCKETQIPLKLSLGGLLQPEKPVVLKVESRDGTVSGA

[6] = Oral bioavailability in rat; assay type: ADME, organism-based; conditions: in vivo
Histamine H3 receptor [7] = target: T1, Histamine H3 receptor; experiment: Antagonist activity at rat H3 receptor expressed in SK-N-MC cells assessed as inhibition of forskolin-stimulated cAMP accumulation treated 10 min before histamine challenge; assay type: functional, cell-based; conditions: read-out: pA2 (converted)
Rattus norvegicus [8] = experiment: Wake promoting activity in Sprague-Dawley rat assessed as effect on rapid eye movement sleep at 10 mg/kg, sc; assay type: functional, organism-based; design: dose 10 mg/kg; outline: as §1
[9] = Half life in po dosed rat; assay type: ADME, organism-based; conditions: in vivo
Histamine H3 receptor [10] = target: T4, Histamine H3 receptor (Homo sapiens, UniProt Q9Y5N1); experiment: Displacement of [3H]N-alpha-methylhistamine from human histamine H3 receptor expressed in SK-N-MC cells; assay type: cell-based
T4 sequence (Q9Y5N1 whole entry): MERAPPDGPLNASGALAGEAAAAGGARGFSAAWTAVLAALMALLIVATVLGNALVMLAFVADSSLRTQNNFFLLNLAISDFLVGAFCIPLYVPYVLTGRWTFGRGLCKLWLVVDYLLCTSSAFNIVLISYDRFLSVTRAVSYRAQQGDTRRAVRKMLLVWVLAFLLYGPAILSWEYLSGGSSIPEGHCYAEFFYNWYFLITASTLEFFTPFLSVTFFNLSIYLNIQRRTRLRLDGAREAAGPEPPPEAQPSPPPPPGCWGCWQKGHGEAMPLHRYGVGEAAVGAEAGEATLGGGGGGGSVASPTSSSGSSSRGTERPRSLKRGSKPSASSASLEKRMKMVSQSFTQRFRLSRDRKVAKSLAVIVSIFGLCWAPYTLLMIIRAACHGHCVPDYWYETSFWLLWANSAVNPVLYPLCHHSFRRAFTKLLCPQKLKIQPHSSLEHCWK
Outline: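 Membranes prepared from SK-N-MC cells expressing human H3 receptor, homogenized in 50 mM Tris/5 mM EDTA, pH 7.4. Incubated with 0.8 nM [3H]-N-alpha-methylhistamine ± compound, 60 min, 25 °C. Filtration over polyethylenimine-treated glass fiber filters with four ice-cold washes. Nonspecific binding defined with 10 µM histamine.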

Histamine H3 receptor [11] = target: T4, Histamine H3 receptor; experiment: Antagonist activity at human histamine H3 receptor expressed in SK-N-MC cells assessed as inhibition of forskolin-stimulated cAMP accumulation treated 10 min before histamine challenge; assay type: functional, cell-based; conditions: read-out: pA2 (converted)
Outline: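 SK-N-MC sublines stably carrying human H3 receptor plus a beta-galactosidase reporter driven by multiple cAMP responsive elements. Antagonist added 10 min before histamine; forskolin (5 µM final) 5 min after histamine; 6 h at 37 °C. Lysis, then chlorophenol red beta-D-galactopyranoside substrate, absorbance 570 nm. pA2 from Schild regression of rightward shifts in histamine curves; mean of at least three determinations.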

| SMILES | Ki (Histamine H3 receptor [10]) | also measured |
| --- | --- | --- |
| C(#Cc1cccc(CN2CCOCC2)c1)CCN1CCCCC1 | – | ED50 (Rattus norvegicus [1]): 6.5 mg/kg; Ki (Histamine H3 receptor [2]): 7.08 nM; Ki (Histamine H1 receptor): > 10000 nM; Ki (Histamine H4 receptor): > 10000 nM; inhibition at 10 µM (hERG (KCNH2) [3]): 13.7%; inhibition at 3 µM (hERG (KCNH2) [4]): 8.3%; inhibition (INH) (Cytochrome P450 1A2): Not Active; inhibition (INH) (Cytochrome P450 2C9): Not Active; Activity (Rattus norvegicus [5]): Active; inhibition (INH) (Cytochrome P450 2C19): Not Active; inhibition (INH) (Cytochrome P450 2D6): Not Active; inhibition (INH) (Cytochrome P450 3A4): Not Active; bioavailability [6]: 11%; Kb (Histamine H3 receptor [7]): 4.68 nM; Activity (Rattus norvegicus [8]): inactive; half-life [9]: 1.5 h |
| C(#Cc1ccc(CN2CCCCC2)cc1)CCN1CCOCC1 | 5.01 nM | – |
| NC(=O)C1CCN(Cc2cccc(C#CCCN3CCCCC3)c2)CC1 | 0.55 nM | – |
| CC(C)N1CCN(Cc2ccc(C#CCCN3CCCCC3)cc2)CC1 | 0.871 nM | – |
| C(#Cc1ccc(CN2CCC(Cc3ccccc3)CC2)cc1)CCN1CCCCC1 | 3.47 nM | – |
| CN(C)Cc1ccc(C#CCCN2CCCCC2)cc1 | 0.912 nM | – |
| C(#Cc1ccc(CN2CCN(Cc3ccccc3)CC2)cc1)CCN1CCCCC1 | 1.91 nM | – |
| C(#Cc1ccc(CN2CCCCC2)cc1)CCN1CCSCC1 | 3.8 nM | – |
| C(#Cc1ccc(CN2CCOCC2)cc1)CCN1CCCCC1 | 1.74 nM | Kb (Histamine H3 receptor [11]): 3.24 nM |
| CN1CCN(CCC#Cc2ccc(CN3CCCCC3)cc2)CC1 | 5.25 nM | – |
| OC1CCN(Cc2ccc(C#CCCN3CCCCC3)cc2)CC1 | 0.891 nM | – |
| CCN(CC)CCC#Cc1ccc(CN2CCCCC2)cc1 | 1.35 nM | – |
| NC(=O)C1CCN(Cc2ccc(C#CCCN3CCCCC3)cc2)CC1 | 0.759 nM | – |
| CN1CCN(Cc2ccc(C#CCCN3CCCCC3)cc2)CC1 | 0.977 nM | – |

More lines, main results first:

| Ki (Histamine H3 receptor [10]) | SMILES | also measured |
| --- | --- | --- |
| 14.5 nM | C(#Cc1cccc(CN2CCCCC2)c1)CCN1CCOCC1 | – |
| 0.513 nM | C(#Cc1ccc(CN2CCCCC2)cc1)CCN1CCCCC1 | Kb (Histamine H3 receptor [11]): 0.148 nM |
| 81.3 nM | C(#Cc1cccc(CN2CCCC2)c1)CCN1CCCCC1 | – |
| 0.776 nM | C(#Cc1cccc(CN2CCCCC2)c1)CCN1CCCCC1 | Kb (Histamine H3 receptor [11]): 0.0813 nM |
| 83.2 nM | C(#Cc1ccccc1CN1CCCCC1)CCN1CCCCC1 | – |
| 0.676 nM | C(#Cc1ccc(CN2CCCCC2)cc1)CCN1CCCC1 | – |
| 0.724 nM | CN1CCN(Cc2cccc(C#CCCN3CCCCC3)c2)CC1 | – |
| 0.617 nM | C(#Cc1ccc(CN2CCCC2)cc1)CCN1CCCCC1 | – |
